Laboratory results as given in ChEMBL document CHEMBL3352384, “Synthesis and biological activity of new salicylanilide N,N-disubstituted carbamates and thiocarbamates” (Bioorg Med Chem, 2014).
In brackets after ≈: the same amount, converted by molar mass.

What was measured:
[1] = system: Staphylococcus epidermidis; assay: Antimicrobial activity against Staphylococcus epidermidis H 6966/08 after 24 hrs by microdilution method; assay type: functional; conditions: H 6966/08, 24 h
Procedure, shortened: (§1)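 Broth microdilution in Mueller-Hinton broth, compounds dissolved in DMSO, final concentrations 500 to 0.49 µM. Benzylpenicillin and bacitracin were run as comparators. MIC was taken as 95% (IC95) or greater growth reduction versus control. Each determination was done twice.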

Staphylococcus aureus [2] = assay: Antimicrobial activity against Staphylococcus aureus CCM 4516/08 after 48 hrs by microdilution method; assay type: functional; conditions: CCM 4516/08, 48 h
Procedure, shortened: (§2)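 Mueller-Hinton broth microdilution; compounds dissolved in DMSO, final concentrations 500 to 0.49 µM. […] Benzylpenicillin and bacitracin as comparators. Each determination done twice.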

Staphylococcus aureus [3] = assay: Antimicrobial activity against methicillin-resistant Staphylococcus aureus H 5996/08 after 48 hrs by microdilution method; assay type: functional; conditions: H 5996/08, 48 h; procedure, shortened: as §2
Enterococcus sp. [4] = assay: Antimicrobial activity against Enterococcus sp. J 14365/08 after 48 hrs by microdilution method; assay type: functional; conditions: J 14365/08, 48 h; procedure, shortened: as §1
[5] = system: Staphylococcus epidermidis; assay: Antimicrobial activity against Staphylococcus epidermidis H 6966/08 after 48 hrs by microdilution method; assay type: functional; conditions: H 6966/08, 48 h; procedure, shortened: as §1
[6] = Selectivity index, ratio of IC50 for human HepG2 cells to MIC for methicillin-resistant Staphylococcus aureus H 5996/08
Procedure, shortened: (§3)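 Selectivity index = HepG2 IC50 / MIC. HepG2 cells (passage 3–4) grown in Eagle's MEM with 10% FBS, L-glutamine and non-essential amino acids. Compounds added from DMSO, eight concentrations in triplicate, tetrazolium-reduction colorimetric read-out. IC50 is the concentration reducing viability to 50% of control; 10% DMSO as 0% viability.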

HepG2 = assay: Cytotoxicity against human HepG2 cells assessed as reduction in cell viability after 24 hrs by MTS assay; assay type: cell-based; conditions: HepG2, 24 h
Procedure, shortened: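 HepG2 hepatocellular carcinoma cells (passage 3–4) were grown in Eagle's MEM with 10% FBS, 1% L-glutamine and non-essential amino acids. Compounds were added from DMSO at eight concentrations in triplicate, with 10% DMSO as the 0% viability control. Viability was read by tetrazolium salt reduction (CellTiter 96 AQueous One). IC50 is the concentration reducing viability to 50% of control.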

Staphylococcus aureus [7] = assay: Antimicrobial activity against Staphylococcus aureus CCM 4516/08 after 24 hrs by microdilution method; assay type: functional; conditions: CCM 4516/08, 24 h; procedure, shortened: as §2
Enterococcus sp. [8] = assay: Antimicrobial activity against Enterococcus sp. J 14365/08 after 24 hrs by microdilution method; assay type: functional; conditions: J 14365/08, 24 h; procedure, shortened: as §1
Staphylococcus aureus [9] = assay: Antimicrobial activity against methicillin-resistant Staphylococcus aureus H 5996/08 after 24 hrs by microdilution method; assay type: functional; conditions: H 5996/08, 24 h; procedure, shortened: as §2
Mycobacterium kansasii [10] = assay: Antimycobacterial activity against Mycobacterium kansasii 235/80 assessed as complete growth inhibition after 7 days; assay type: functional; conditions: 235/80, 168 h
Procedure, shortened: (§4)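 Dilutions of M. kansasii inoculum were 10-4 for strain 235/80 and 10-5 for clinical isolate 6509/96. MIC was the lowest concentration giving complete growth inhibition, run in quadruplicate and repeated twice.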

[11] = Selectivity index, ratio of IC50 for human HepG2 cells to MIC for atypical mycobacteria; procedure, shortened: as §3
Mycobacterium avium [12] = assay: Antimycobacterial activity against Isoniazid, rifampicin, ofloxacin and ethambutol-resistant Mycobacterium avium 330/88 assessed as complete growth inhibition after 21 days; assay type: functional; conditions: 330/88, 504 h
Procedure, shortened: (§5)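 M. tuberculosis 331/88 (H37Rv) inoculum diluted 10-3, M. avium 330/88 diluted 10-5. MIC is the lowest concentration giving complete growth inhibition. Isoniazid and p-aminosalicylic acid as references. Quadruplicate, repeated twice.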

Mycobacterium kansasii [13] = assay: Antimycobacterial activity against clinical isolate Mycobacterium kansasii 6509/96 assessed as complete growth inhibition after 21 days; assay type: functional; conditions: 6509/96, 504 h; procedure, shortened: as §4
Mycobacterium kansasii [14] = assay: Antimycobacterial activity against Mycobacterium kansasii 235/80 assessed as complete growth inhibition after 14 days; assay type: functional; conditions: 235/80, 336 h; procedure, shortened: as §4
Mycobacterium kansasii [15] = assay: Antimycobacterial activity against clinical isolate Mycobacterium kansasii 6509/96 assessed as complete growth inhibition after 7 days; assay type: functional; conditions: 6509/96, 168 h; procedure, shortened: as §4
Mycobacterium avium [16] = assay: Antimycobacterial activity against Isoniazid, rifampicin, ofloxacin and ethambutol-resistant Mycobacterium avium 330/88 assessed as complete growth inhibition after 14 days; assay type: functional; conditions: 330/88, 336 h; procedure, shortened: as §5
[17] = system: Mycobacterium tuberculosis; assay: Antimycobacterial activity against Mycobacterium tuberculosis H37Rv 331/88 assessed as complete growth inhibition after 14 days; assay type: functional; conditions: H37Rv 331/88, 336 h; procedure, shortened: as §5
[18] = system: Mycobacterium tuberculosis; assay: Antimycobacterial activity against Mycobacterium tuberculosis H37Rv 331/88 assessed as complete growth inhibition after 21 days; assay type: functional; conditions: H37Rv 331/88, 504 h; procedure, shortened: as §5
[19] = Inhibition of Mycobacterium tuberculosis H37Rv isocitrate lyase assessed as glyoxylate phenyl hydrazone formation at 10 uM
Mycobacterium kansasii [20] = assay: Antimycobacterial activity against clinical isolate Mycobacterium kansasii 6509/96 assessed as complete growth inhibition after 14 days; assay type: functional; conditions: 6509/96, 336 h; procedure, shortened: as §4
[21] = Selectivity index, ratio of IC50 for human HepG2 cells to MIC for Mycobacterium tuberculosis H37Rv; assay type: toxicity, cell-based; conditions: read-out: Selectivity Index
Procedure, shortened: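 Selectivity index = HepG2 IC50 / MIC. HepG2 cells (passage 3–4) grown in Eagle's MEM with 10% FBS, L-glutamine and non-essential amino acids. Compounds added from DMSO, eight concentrations in triplicate, tetrazolium-reduction colorimetric read-out.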

[22] = Selectivity index, ratio of IC50 for human HepG2 cells to MIC for Trichophyton mentagrophytes 445
Mycobacterium kansasii [23] = assay: Antimycobacterial activity against Mycobacterium kansasii 235/80 assessed as complete growth inhibition after 21 days; assay type: functional; conditions: 235/80, 504 h; procedure, shortened: as §4
[24] = system: Trichophyton mentagrophytes; assay: Antimicrobial activity against Trichophyton mentagrophytes 445 after 120 hrs by microdilution method; assay type: functional; conditions: Trichophyton mentagrophytes, 445, 120 h
Procedure, shortened: (§6)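 Broth microdilution in RPMI 1640 with glutamine, with fluconazole and amphotericin B as references. For filamentous fungi, MIC is expressed as the IC50, i.e. the concentration giving 50% growth reduction versus control. Each determination was done twice.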

[25] = system: Trichophyton mentagrophytes; assay: Antimicrobial activity against Trichophyton mentagrophytes 445 after 72 hrs by microdilution method; assay type: functional; conditions: Trichophyton mentagrophytes, 445, 72 h; procedure, shortened: as §6
in vitro = conditions: human, HepG2 cells

| Structure (SMILES) | MIC [1] [µM] | MIC (Staphylococcus aureus [2]) [µM] | MIC (Staphylococcus aureus [3]) [µM] | MIC (Enterococcus sp. [4]) [µM] | IC50 (HepG2) [µM] | MIC (Mycobacterium kansasii [10]) [µM] | MIC (Mycobacterium avium [12]) [µM] | MIC (Mycobacterium kansasii [13]) [µM] | MIC (Mycobacterium kansasii [14]) [µM] | MIC (Mycobacterium kansasii [15]) [µM] | MIC (Mycobacterium avium [16]) [µM] | MIC [17] [µM] | MIC [18] [µM] | inhibition [19] [%] | MIC (Mycobacterium kansasii [20]) [µM] | selectivity ratio [21] | Selectivity Index [22] | MIC (Mycobacterium kansasii [23]) [µM] | MIC [24] [µM] | MIC [25] [µM] | also measured |
| --- | --- | --- | --- | --- | --- | --- | --- | --- | --- | --- | --- | --- | --- | --- | --- | --- | --- | --- | --- | --- | --- |
| CC1(C)S[C@@H]2[C@H](NC(=O)Cc3ccccc3)C(=O)N2[C@H]1C(=O)O [PENICILLIN G] | 250 (≈ 83.6 µg/mL) | 0.98 (≈ 0.328 µg/mL) | 125 (≈ 41.8 µg/mL) | 15.6 (≈ 5.22 µg/mL) | > 10000 | – | – | – | – | – | – | – | – | – | – | – | – | – | – | – | MIC [5]: 250 µM (≈ 83.6 µg/mL); Selectivity Index [6]: >10.2; MIC (Staphylococcus aureus [7]): 0.98 µM (≈ 0.328 µg/mL); MIC (Enterococcus sp. [8]): 7.81 µM (≈ 2.61 µg/mL); MIC (Staphylococcus aureus [9]): 62.5 µM (≈ 20.9 µg/mL) |
| O=C(Nc1ccc(Cl)cc1)c1cc(Cl)ccc1O | – | – | – | – | 21.7 | 4 (≈ 1.13 µg/mL) | 16 (≈ 4.51 µg/mL) | 8 (≈ 2.26 µg/mL) | 8 (≈ 2.26 µg/mL) | 4 (≈ 1.13 µg/mL) | 8 (≈ 2.26 µg/mL) | 4 (≈ 1.13 µg/mL) | 4 (≈ 1.13 µg/mL) | 13 | 8 (≈ 2.26 µg/mL) | 5.4 | 11.1 | 8 (≈ 2.26 µg/mL) | – | – | Selectivity Index [11]: 1.4 |
| C[C@@H]1[C@H](O)[C@@H](C)/C=C/C=C/C=C/C=C/C=C/C=C/C=C/[C@H](O[C@@H]2O[C@H](C)[C@@H](O)[C@H](N)[C@@H]2O)C[C@@H]2O[C@](O)(C[C@@H](O)C[C@@H](O)[C@H](O)CC[C@@H](O)C[C@@H](O)CC(=O)O[C@H]1C)C[C@H](O)[C@H]2C(=O)O [AMPHOTERICIN B] | – | – | – | – | 2.5 | – | – | – | – | – | – | – | – | – | – | – | 1.3 | – | 1.95 (≈ 1.8 µg/mL) | 1.95 (≈ 1.8 µg/mL) | – |
| OC(Cn1cncn1)(Cn1cncn1)c1ccc(F)cc1F [FLUCONAZOLE] | – | – | – | – | > 300 | – | – | – | – | – | – | – | – | – | – | – | >2.4 | – | 125 (≈ 38.3 µg/mL) | 7.81 (≈ 2.39 µg/mL) | – |
| CN(C)C(=S)Oc1ccc(Cl)cc1C(=O)Nc1ccc(C(F)(F)F)cc1 | 31.2 (≈ 12.6 µg/mL) | 7.81 (≈ 3.15 µg/mL) | 7.81 (≈ 3.15 µg/mL) | > 500 | 67.3 | 16 (≈ 6.45 µg/mL) | 16 (≈ 6.45 µg/mL) | 32 (≈ 12.9 µg/mL) | 32 (≈ 12.9 µg/mL) | 16 (≈ 6.45 µg/mL) | 16 (≈ 6.45 µg/mL) | 4 (≈ 1.61 µg/mL) | 4 (≈ 1.61 µg/mL) | 12 | 32 (≈ 12.9 µg/mL) | 16.8 | <1 | 32 (≈ 12.9 µg/mL) | 500 (≈ 201 µg/mL) | 500 (≈ 201 µg/mL) | Selectivity Index [11]: 2.1; MIC [5]: 31.2 µM (≈ 12.6 µg/mL); Selectivity Index [6]: 8.6; MIC (Staphylococcus aureus [7]): 7.81 µM (≈ 3.15 µg/mL); MIC (Enterococcus sp. [8]): > 500 µM; MIC (Staphylococcus aureus [9]): 7.81 µM (≈ 3.15 µg/mL) |
| NNC(=O)c1ccncc1 [ISONIAZID] | – | – | – | – | > 250 | > 250 | > 250 | 4 (≈ 0.549 µg/mL) | > 250 | 2 (≈ 0.274 µg/mL) | > 250 | 0.5 (≈ 0.0686 µg/mL) | 1 (≈ 0.137 µg/mL) | 0 | 4 (≈ 0.549 µg/mL) | > 250 | – | > 250 | – | – | selectivity ratio (in vitro): ≥ 31.3 |
